Source: ChEMBL document CHEMBL1141156, “Mapping antimalarial pharmacophores as a useful tool for the rapid discovery of drugs effective in vivo: design, construction, characterization, and pharmacology of metaquine” (2005)

Legend:
Plasmodium falciparum = assay: In vitro inhibition of Plasmodium falciparum K1; assay type: functional
In short: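 Synchronized, mostly ring-stage P. falciparum K1 at 1.0% parasitemia in RPMI 1640 with 25 mM HEPES pH 7.4 and 32 mM NaHCO3. Drug from DMSO stock, final DMSO ≤0.01%. Culture 24 h at 37 °C under 17% O2/3% CO2/80% N2, then 18–24 h with [3H]hypoxanthine. Incorporation counted by scintillation after filter harvest; IC50 reported.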

[1] = Binding constant dissolved in DMSO against hematin receptor at pH 7.4 (HEPES Buffer) upon incubation at 30 degree C
In short: (§1)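 Hemin from 1.2 mM DMSO stock diluted to ~12 μM in 40% aqueous DMSO, 0.02 M HEPES, apparent pH 7.4–7.5 (monomeric hematin). Drug serial dilutions mixed with heme in microplate wells, 30 min incubation at the stated temperature, absorbance at 405 nm (Soret). Reference wells without heme subtract drug absorbance. Triplicate readings; log K by nonlinear least-squares fit, 1:1 heme–drug model.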

[2] = Binding constant dissolved in DMSO against hematin receptor at pH 7.4 (HEPES Buffer) upon incubation at 37 degree C; in short: as §1
[3] = Binding constant dissolved in DMSO against hematin receptor at pH 7.4 (HEPES Buffer) upon incubation at 42 degree C; in short: as §1
[4] = Dose (diphosphate) present in DMSO required to inhibit Plasmodium berghei N/13 infected mice (Mus musculus) administered subcutaneously 3-4 hr after infection on day 1 and then twice daily on days 2 and 3; assay type: functional; settings: sc, read-out: ID50 (the source's name)
In short: (§2)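 MF1 mice inoculated iv with 2×10^7 P. berghei N/13 parasitized erythrocytes. Drug given sc as five injections over 72 h in olive oil/DMSO (96:4) or saline/DMSO (96:4). Parasitemia read at 72 h on Leishman-stained tail blood smears, 4–8 mice per dose, 2–8 dose levels. ID50 is the dose giving 50% inhibition versus concurrent vehicle-treated mice.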

[5] = Dose (dihydrochloride) present in DMSO required to inhibit Plasmodium berghei N/13 infected mice (Mus musculus) administered subcutaneously; assay type: functional; settings: sc, read-out: ID50 (the source's name); in short: as §2
[6] = Binding constant dissolved in DMSO against hematin receptor at pH 7.4 (HEPES Buffer) upon incubation at 23 degree C; in short: as §1
Plasmodium berghei = assay: In vivo 50% inhibition of parasitaemia in Plasmodium berghei infected mice (Mus musculus) by oral dose; assay type: functional; settings: read-out: ID50 (the source's name)
In short: (§3)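 P. berghei-infected MF1 mice (2×10^7 parasitized erythrocytes iv). Drug in Water for Injections BP/DMSO (98:2) at 65 and 199 μM in drinking water, ad libitum; daily volume drunk measured to calculate dose. Parasitemia on Leishman-stained tail smears at 72 h, 4–8 mice per group. ID50 is 50% inhibition versus vehicle-treated mice.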

[7] = Dose of the compound (hydrochloride) required to inhibit Plasmodium berghei Plasmodium berghei N/13 parasitemia by 50%; assay type: functional; settings: read-out: ID50 (the source's name); in short: as §3
[8] = Dose (dihydrochloride) present in DMSO required to inhibit Plasmodium berghei NY infected mice (Mus musculus) administered intraperitoneally; assay type: functional; settings: ip, read-out: ID50 (the source's name)
In short: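 MF1 mice infected iv with 2×10^7 P. berghei NY parasitized erythrocytes. Dosing ip, five injections over 72 h, in Water for Injections BP/DMSO (96:4). Parasitemia counted on Leishman-stained tail smears at 72 h, groups of 4–8 mice. ID50 derived from 2–8 dose levels relative to vehicle-treated controls.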

[9] = Dose present in DMSO required to inhibit Plasmodium berghei N/13 infected mice (Mus musculus) administered subcutaneously 3-4 hr after infection on day 1 and then twice daily on days 2 and 3; assay type: functional; settings: sc, read-out: ID50 (the source's name); in short: as §2

| IC50 (Plasmodium falciparum) [nM] | Log K [1] | Log K [2] | Log K [3] | Log K [6] | Compound | ED50 [4] [µmol/kg] | ED50 [5] [µmol/kg] | ED50 (Plasmodium berghei) [µmol/kg] | ED50 [7] [µmol/kg] | ED50 [8] [µmol/kg] | ED50 [9] [µmol/kg] |
| --- | --- | --- | --- | --- | --- | --- | --- | --- | --- | --- | --- |
| 230 | 5.4 | 5.4 | 5.3 | – | CCN(CC)CCCC(C)Nc1ccnc2cc(Cl)ccc12 (stereo not given) [CHLOROQUINE] | 8.3 | – | – | – | – | – |
| 170 | 5.4 | 5.1 | 5.8 | 6.1 | Clc1ccc2c(Nc3cccc(Nc4ccnc5cc(Cl)ccc45)c3)ccnc2c1 [METAQUINE] | – | 2.9 | 25 | 2.4 | 3.2 | 1.5 |
